Assay results as given in PMC11589030 (Discover Oncology, 2024).
“Also recorded” adds a separate entry of the source. Where two headings read alike, the source gives them in different places.

Legend:
E-Cadherin = assay: AmpliSeq expression in MHCC97-H cells: E-Cadherin; assay type: cell-based; details: Fig. 5B
How it was run: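 MHCC97-H cells in DMEM with 10% FBS were treated with pralatrexate (2, 1, 0.5), fatostatin (1, 0.1) or BAY-876 (1, 0.1 μmol/L). RNA (10 ng) was reverse transcribed and amplified with custom AmpliSeq RNA panels. Expression was normalised to β-actin. Three replicate wells per sample; three biological replicates.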

Notch 1 protein and NICD = assay: Sub-cellular fraction assay with western blot; assay type: cell-based; details: MHCC97-H, 2 μmol/L, 30 min, 1 h, 2 h
How it was run: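 After treatment, cells were sonicated. Nuclei were pelleted at 800 rpm, 4 °C, ~3 min, and the cytoplasmic fraction at 12,000 rpm, 4 °C, ~10 min. Fractions were boiled ~15 min in SDS-PAGE buffer and blotted onto PVDF. One C-terminal Notch1 antibody detected full-length Notch1 (>220 kDa) and NICD (~110 kDa). β-actin and Lamin A served as cytoplasmic and nuclear markers; detection was by chemiluminescence.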

HCC cells = assay: Biochemical examination of metabolic features; assay type: cell-based; details: compared to BAY-876 or fatostatin, Fig. 6
MHCC97-H cells [1] = assay: In vivo tumor model, MHCC97-H subcutaneous tumours; design: species or system nude mice
[2] = tested on: miRNA-34a promoter region; assay: BSP-NGS methylation of miRNA-34a promoter in MHCC97-H cells; assay type: cell-based; details: MHCC97-H cells with direct expression of NICD, Fig. 7
How it was run: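 Genomic DNA from NICD-lentivirus-transduced MHCC97-H cells was isolated with a kit and used for bisulfite sequencing PCR plus next-generation sequencing. The region analysed was the miRNA-34a promoter segment chr1: 9152409–9152574, which holds seven CpG sites. Methylation rates were calculated by the Ma et al. (2020) procedure.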

NICD = assay: AmpliSeq expression in MHCC97-H cells: NICD; assay type: cell-based; details: MHCC97-H cells with direct expression of NICD, Fig. 7
miRNA-34a = assay: AmpliSeq miRNA-34a expression in MHCC97-H cells; assay type: cell-based; details: MHCC97-H cells with direct expression of NICD, Fig. 7
How it was run: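 MHCC97-H cells were transduced with NICD lentivirus and cultured in DMEM with 10% FBS. RNA (10 ng) was reverse transcribed and cDNA amplified with custom AmpliSeq RNA panels to quantify miRNA-34a, normalised to β-actin. Three replicate wells per sample; three biological replicates.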

miRNA-34a/Notch pathway = assay: BSP-NGS, AmpliSeq and western blot of subcutaneous tumour tissues; assay type: in vivo, nude mice
How it was run: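 Female BALB/c nude mice (5-week-old, SPF) bore subcutaneous MHCC97-H tumours, one per animal, 10 per group. Pralatrexate 5 mg/kg was given by oral gavage every other day for about 15 doses. All excised tumours underwent BSP-NGS (miRNA-34a promoter methylation) and AmpliSeq (miRNA-34a expression). Tumours 2, 4 and 8 were lysed in RIPA/SDS buffer for western blot of NICD against GAPDH.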

HepG2 cells = assay: MTT assay, HepG2 cells; assay type: cell-based; details: Homo sapiens
How it was run: (§1)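 HCC cells were transfected with control siRNA or siRNA against DHFR. Test compound was dissolved in DMSO, diluted in DMEM and applied at a concentration series. Viability was read by MTT and OD 490 nm. Inhibition = (OD control − OD treated)/OD control × 100%. IC50 was taken from dose–effect curves.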

MHCC97-H cells [3] = assay: MTT assay, MHCC97-H cells; assay type: cell-based; details: Homo sapiens, MHCC97H
How it was run: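 MHCC97-H cells in DMEM with 10% FBS were pretreated 6–8 h with solvent control or pralatrexate (0.5, 1, 2 μmol/L). Molecular targeted drugs were then added as a seven-point series from 10 to 0.01 for about 48 h, with drugs dissolved in DMSO and diluted in DMEM. Viability was read by MTT at OD 490 nm. Inhibition % was computed against control and IC50 fitted in GraphPad Prism.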

[4] = Drug metabolism rate assay; assay type: in vitro ADME; details: human, MHCC97-H cells
LMC-3 cells = assay: MTT assay, LMC-3 cells; assay type: cell-based
How it was run: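 LMC-3 cells in DMEM with 10% FBS were transfected with control siRNA or siDHFR. They were then exposed to graded sorafenib concentrations and assayed by MTT. Inhibition = (OD490 control − OD490 treated)/OD490 control × 100%. IC50 was fitted from dose–effect curves in GraphPad Prism.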

HepG2 2.2.15 cells = assay: MTT assay, HepG2 2.2.15 cells; assay type: cell-based; details: Homo sapiens
How it was run: as §1

**Q.** Which E-Cadherin expression (E-Cadherin) does the source give for Cc1c(NC(=O)c2cc(C(N)=O)nc3cc(F)ccc23)c(C(F)(F)F)nn1Cc1ccc(C#N)cc1 [BAY-876] here?
**A.** enhanced the expression of E-Cadherin

**Q.** What does the source list for C#CCC(Cc1cnc2nc(N)nc(N)c2n1)c1ccc(C(=O)N[C@@H](CCC(=O)O)C(=O)O)cc1 (stereo partly drawn) [Pralatrexate, pralatrexate]?
**A.** E-Cadherin expression (E-Cadherin): upregulated the expression of E-cadherin; also recorded: enhanced the expression of E-Cadherin; Notch 1 protein expression (cytoplasm) (Notch 1 protein and NICD): did not affect the protein expression of Notch 1; distribution of NICD in the nucleus (Notch 1 protein and NICD): did not affect the distribution of NICD in the nucleus; Warburg effect of HCC cells (HCC cells): did not inhibit the Warburg effect; effect of combination on antitumour activity of sorafenib (MHCC97-H cells [1]; 5 mg/kg Pralatrexate + 0.2 mg/kg sorafenib, oral): significantly increase the antitumour activity of sorafenib; antitumour activity / cytotoxicity, subcutaneous tumours (MHCC97-H cells [1]; Pralatrexate 5 mg/kg oral gavage, alone): did not have significant cytotoxicity and weak; anti-tumour activity, subcutaneous tumours (MHCC97-H cells [1]; Pralatrexate higher doses (e.g. 20 mg/kg) oral gavage): significant anti-tumour activity; methylation rates of miRNA-34a promoter region [2]: decrease the methylation rates; expression levels of NICD and Notch downstream factors (NICD): no longer able to affect the expression levels of NICD and Notch downstream factors; miRNA-34a expression (miRNA-34a): upregulate miRNA-34a expression; expression of NICD and Survivin in tumour tissue (miRNA-34a/Notch pathway; NICD expression restored in MHCC97-H cells, Pralatrexate 5 mg/kg): no longer able to inhibit the expression of NICD and Survivin; expression of factors related to the Notch pathway in tumour tissue (miRNA-34a/Notch pathway; Pralatrexate 5 mg/kg oral): down-regulate the expression of factors related to the Notch pathway; expression of miRNA-34a in tumour tissue (miRNA-34a/Notch pathway; Pralatrexate 5 mg/kg oral): up-regulate the expression of miRNA-34a; methylation of the promoter region of miRNA-34a in tumour tissue (miRNA-34a/Notch pathway; Pralatrexate 5 mg/kg oral): inhibit the methylation of the promoter region of miRNA-34a

**Q.** For CNC(=O)c1cc(Oc2ccc(NC(=O)Nc3ccc(Cl)c(C(F)(F)F)c3)cc2)ccn1 [Sorafenib, sorafenib], which IC50 (HepG2 cells; HepG2, read-out: IC50 values of sorafenib on HCC cells, HepG2 cells, control) is on record?
**A.** 1160 nM

**Q.** What about the IC50 (HepG2 cells; HepG2, read-out: IC50 values of sorafenib on HCC cells, HepG2 cells, siDHFR) of the same molecule?
**A.** 37 nM

**Q.** What about the IC50 (MHCC97-H cells [3]; read-out: IC50 value of sorafenib in MHCC97-H cells, Control siRNA) of the same molecule?
**A.** 1110 nM

**Q.** And the IC50 (MHCC97-H cells [3]; read-out: IC50 values of Sorafenib on MHCC97-H cells, Control group)?
**A.** 1020 nM

**Q.** What about the IC50 (MHCC97-H cells [3]; read-out: IC50 values of Sorafenib on MHCC97-H cells, DHFR + miRNA-34a) of the same molecule?
**A.** 250 nM

**Q.** And the IC50 (MHCC97-H cells [3]; read-out: IC50 values of Sorafenib on MHCC97-H cells, DHFR overexpression)?
**A.** 5380 nM

**Q.** And the IC50 (MHCC97-H cells [3]; read-out: IC50 values of Sorafenib on MHCC97-H cells, siDHFR + NICD)?
**A.** 5670 nM

**Q.** And the half-life at 1 μmol/L [4]?
**A.** 1130 min

**Q.** And the “antitumour activity, subcutaneous tumours” value (MHCC97-H cells [1]; sorafenib 0.2 mg/kg (low dose) oral gavage, alone)?
**A.** weak subcutaneous tumourigenic inhibitory activity and weak

**Q.** And the IC50 (LMC-3 cells; read-out: IC50 values of sorafenib on HCC cells, LMC-3 cells, control)?
**A.** 910 nM

**Q.** And the IC50 (LMC-3 cells; read-out: IC50 values of sorafenib on HCC cells, LMC-3 cells, siDHFR)?
**A.** 25 nM

**Q.** And the IC50 (HepG2 2.2.15 cells; HepG2 2.2.15, read-out: IC50 values of sorafenib on HCC cells, HepG2 2.2.15 cells, control)?
**A.** 1250 nM

**Q.** And the IC50 (HepG2 2.2.15 cells; HepG2 2.2.15, read-out: IC50 values of sorafenib on HCC cells, HepG2 2.2.15 cells, siDHFR)?
**A.** 13 nM

**Q.** Which E-Cadherin expression (E-Cadherin) does the source give for CCCc1cc(-c2nc(-c3ccc(C)cc3)cs2)ccn1 [Fatostatin, fatostatin] here?
**A.** enhanced the expression of E-Cadherin

**Q.** Which half-life at 0.3 μmol/L [4] does the source give for COc1cccc2c1C(=O)c1c(O)c3c(c(O)c1C2=O)C[C@@](O)(C(=O)CO)C[C@@H]3O[C@H]1C[C@H](N)[C@H](O)[C@H](C)O1 [Adriamycin, adriamycin] here?
**A.** 795 min
